Bioassay records deposited in PubChem BioAssay by several laboratories.
Compounds with a hit are over-represented: about 2.2% of the library has one in this group of screens.
Mot1-301 SUMO: yeast Mot1-301 growth rescue at high temperature, primary screen, SUMOylation pathway inhibitor project, S. cerevisiae, ATP luminescence, 38.5C. S. cerevisiae Mot1-301 growth rescue; percent above DMSO median, 100 means doubled. growth rescue, % at 18.8 µM. 320,000 tested, 1% active. AID 2716, 2010;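 active = every valid replicate shows activation above 250% relative to neutral control wells; inactive = the rest, any valid replicate at or below 250%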;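 note: OY570 slx delta 5 strain wells were the positive control but not used for scaling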
Cneo AK release: Cryptococcus neoformans cell lysis inducers, primary screen, AK release luminescence, single concentration; C. neoformans lysis, adenylate kinase release luminescence, 4 h; normalised: neutral wells 0, clomiphene wells 100; lysis activity, % at 15 µM; 360,000 tested, 0.2% active; AID 651654, 2012;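 active = mean lysis activity across replicates of at least 80%, whatever share of replicates individually reach that level; inactive = mean lysis activity below 80%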
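Assay system: log-phase C. neoformans yeast / Quantity: yeast cell density of 5 × 10^6 cells/mL / Medium: fresh YPD growth medium / Compound: single dose / Timing: static 4 h at 37 °C with compound, 1 h detection / Measured by: adenylate kinase release luminescence / Read-out: lysis from increased AK signal / Benchmarks: Clomiphene as positive lysis control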
Yeast superoxide: reduction of superoxide in aged yeast, primary screen, HTS. S. cerevisiae aged cells, superoxide DHE fluorescence; stronger effect = lower value. superoxide response (% of plate mean), % at 10 µM. 330,000 tested, 0.18% active;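 active = superoxide response under a set limit, about three screen SD below normal, cut at about 65% in these data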;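 note: yeast aged for seven days with compound at 30 °C before DHE staining; 100% = average MFI of all compound-treated wells on the plate with controls excluded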
PglD DTNB: C. jejuni PglD acetyltransferase inhibitors, primary screen, biochemical, DTNB colorimetric, single point; purified PglD enzyme, DTNB colorimetric CoA detection; inhibition, % at 12.5 µM; 360,000 tested, 0.098% active; AID 602405, 2012; in the data active = inhibition above about 16%, passing the limit was not always enough
rRNA inh HTS: reduced GFP signal of wild-type E. coli, primary screen, bacterial rRNA inhibitor project, GFP/RFP fluorescence, OD600, single point. E. coli WT GFP vs humanized-ribosome RFP mutants, 24 h; stronger effect = lower value; DMSO median 0, no signal -100. AID 720706, 2013. GFP signal change (wild-type ribosome), % (no concentration beside the values). 350,000 tested, 1.6% active;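 active = significant combined selectivity score with lowered wild-type GFP, culture density cut under 30%, mutant RFP and density less affected; inactive = any of these conditions unmet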
Numbers without * were called inactive; . = no result given.

SMILES	Mot1-301 SUMO	Cneo AK release	Yeast superoxide	PglD DTNB	rRNA inh HTS
Cc1ccc(NS(=O)(=O)c2ccc(NS(=O)(=O)c3cccs3)cc2)cc1	302*	-1	101	-7	.
Cc1ccccc1C(=O)NNC(=S)NC(=O)COc1ccccc1	43	.	197	.	-22*
O=C(C[C@@H]1CC[C@H]2[C@@H](COC[C@@H](O)CN2C(=O)c2ccc(F)cc2)O1)NCCCN1CCOCC1	.	3	.	2	8
c1ccc(COc2cccc(-c3cc4nc(NCc5cccs5)ccn4n3)c2)cc1	.	11	.	6	-28*
O=C(C[C@H]1CC[C@H]2[C@@H](COC[C@@H](O)CN2C(=O)c2ccccc2)O1)NCc1ccc(-c2ccccc2)cc1	.	-1	.	13	8
CC(=O)Nc1cccc(Oc2nc(-c3ccccn3)nc3ccccc23)c1	532*	-3	103	2	-10
COc1ccc(NC(=S)NCc2cccnc2)cc1	261	.	103	.	-4
Cc1noc(C)c1NC(=O)Nc1cccc2c1O[C@@H](CN(C)C(=O)NC(C)C)[C@H](C)CN([C@H](C)CO)C2=O	.	-2	.	1	3
COc1ccc(-c2nc(CN3CCN(Cc4cccc(F)c4)CC3)c(C)o2)cc1	-10	1	106	7	-11
CCC(=O)Nc1ccc2c(c1)C(=O)N(C)C[C@H](OC)[C@@H](C)CN(C(=O)CN1CCOCC1)[C@H](C)CO2	.	.	.	.	7
CC(=O)N(C)C[C@@H]1Oc2cc(C#Cc3ccc(F)cc3)ccc2S(=O)(=O)N([C@@H](C)CO)C[C@H]1C	.	8	.	9	-28
COCC(=O)N1[C@@H]2c3ccc(C4=CCCCC4)c(=O)n3C[C@@H]2[C@@H](CO)[C@@H]1C(=O)N1CCCCC1	.	-8	.	1	2
C/C=C/c1ccc([C@@H]2[C@H](CO)N(C(C)=O)[C@H]2CNC(=O)c2ccncc2)cc1	.	-3	.	-1	-1
CO[C@H]1CN(C)C(=O)c2cc(NC(=O)CC(F)(F)F)ccc2OC[C@@H](C)NC[C@H]1C	.	.	.	.	0
CC(C)CC#Cc1cnc2c(c1)C(=O)N([C@H](C)CO)C[C@H](C)[C@H](CN(C)C(=O)c1cccnc1)O2	.	82*	.	1	1
CCN(CC)C(=O)CN(C#N)c1nc(OC)nc(N(C)C)n1	-13	1	104	-2	.
COc1ccc(-c2c[n+](CC(=O)c3ccccc3)c3n2CCCCC3)cc1	-9	.	107	.	-49*
CCOc1ccccc1Nc1nnc(SCC(=O)Nc2cccc(S(=O)(=O)NC3=NCCCCC3)c2)s1	677*	1	107	1	.
Cn1nc(C(C)(C)C)cc1C(=O)NNC(=O)c1ccc(C(F)(F)F)cc1	304*	.	88	.	1
NS(=O)(=O)c1ccc(NC(=O)N2c3ccccc3Sc3ccccc32)cc1	1	.	92	.	-45*
CC(C)c1onc(C(=O)NCCc2ccccc2)c1[N+](=O)[O-]	108	.	100	.	1
CCOc1cc(C)cc2oc(=O)cc(-c3ccccc3)c12	-2	-1	99	4	-36*
C=C(C)Cn1c(CCn2c3ccccc3c3ccccc32)n[nH]c1=S	-2	.	99	.	.
CCc1ccc(C(=O)CSc2nc(C)cc(=O)[nH]2)cc1	10	.	105	.	-27*
CC1(C)Cc2c(ccc3ccccc23)C2=C(C(=O)N3CCCC3)C(=O)C(=O)N21	.	.	.	.	-26*
CC[C@]12CCCN3CCc4c(n(c5ccccc45)C(=O)C1)[C@@H]32	-21	2	118	-2	.
Cn1c(SCc2ccccc2)nc(N)c(N=O)c1=O	25	0	95	9	-20*
COc1ccc(C(=O)N=c2sccn2C)cc1	-5	.	111	.	-4
O=C(N/N=C/c1ccccn1)c1ccc(NC(=O)c2ccccc2Cl)cc1	8	-2	108	-2	-21*
